ChEMBL document CHEMBL2311469, “Development of new cathepsin B inhibitors: combining bioisosteric replacements and structure-based design to explore the structure-activity relationships of nitroxoline derivatives” (J Med Chem, 2013)
Activity calls are given as the source filed them. The calls are words filed in the database; no cut-off is given here.

How the values were obtained:
Pro-cathepsin H [1] = target: T1, Pro-cathepsin H (Homo sapiens, UniProt P09668); test: Noncompetitive inhibition of human liver cathepsin H endopeptidase activity using R-AMC substrate assessed as inhibition constant for enzyme-inhibitor complex
T1 sequence (P09668 whole entry): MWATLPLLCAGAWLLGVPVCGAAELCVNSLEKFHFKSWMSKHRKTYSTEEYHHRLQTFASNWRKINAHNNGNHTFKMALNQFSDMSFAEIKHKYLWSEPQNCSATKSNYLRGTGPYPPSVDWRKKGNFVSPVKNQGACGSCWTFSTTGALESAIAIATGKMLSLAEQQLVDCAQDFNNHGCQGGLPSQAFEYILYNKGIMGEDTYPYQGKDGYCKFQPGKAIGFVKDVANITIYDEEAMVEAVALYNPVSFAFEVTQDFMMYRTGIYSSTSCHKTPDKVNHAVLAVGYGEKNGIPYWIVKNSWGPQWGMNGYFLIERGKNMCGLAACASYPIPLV
In short: (§1)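 Native catH isolated from human liver was preactivated for 5 min at 37 °C in 100 mM phosphate pH 6.8 with 0.1% PEG 8000, 5 mM DTT and 1.5 mM EDTA. Arg-AMC was used at 20, 80 and 160 μM, with inhibitor at 0–200 μM (seven levels) and 5% DMSO. […] Run twice in duplicate.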

Procathepsin L = Procathepsin L (Homo sapiens, UniProt P07711); test: Competitive inhibition of human recombinant cathepsin L endopeptidase activity using Z-FR-AMC substrate expressed in Escherichia coli assessed as inhibition constant for enzyme-inhibitor complex
In short: (§2)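 Ki from rates at three substrate levels with inhibitor at 0, 20, 40, 60, 80, 100 and 200 μM. Enzymes were preactivated 5 min at 37 °C. CatL (recombinant, E. coli): 100 mM acetate pH 5.5, Z-Phe-Arg-AMC 0.5/1/4 μM. CatH (native, human liver): 100 mM phosphate pH 6.8, Arg-AMC 20/80/160 μM. Buffers held 0.1% PEG 8000, 5 mM DTT and 1.5 mM EDTA, plus 5% DMSO. Two runs in duplicate.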

Homo sapiens [2] = species: Homo sapiens; test: Selectivity ratio of Ki for human recombinant cathepsin L to Ki for human recombinant cathepsin B
Homo sapiens [3] = species: Homo sapiens; test: Selectivity ratio of Ki for human liver cathepsin H to Ki for human recombinant cathepsin B
Pro-cathepsin H [4] = target: T1, Pro-cathepsin H; test: Noncompetitive inhibition of human liver cathepsin H endopeptidase activity using R-AMC substrate assessed as inhibition constant for enzyme-substrate-inhibitor complex; in short: as §1
Cathepsin B [5] = target: T2, Cathepsin B (Homo sapiens, UniProt P07858); test: Mixed inhibition of human recombinant cathepsin B endopeptidase activity using Z-Arg-Arg-AMC substrate assessed as inhibition constant for enzyme-substrate-inhibitor complex
Cathepsin B [6] = target: T2, Cathepsin B; test: Noncompetitive inhibition of human recombinant cathepsin B exopeptidase activity using Abz-Gly-Ile-Val-Arg-Ala-Lys(Dnp)-OH substrate
In short: (§3)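 Human recombinant catB, preactivated 5 min at 37 °C in assay buffer containing 0.1% PEG 8000, 5 mM DTT and 1.5 mM EDTA. […] Exopeptidase: 60 mM acetate pH 5.0, Abz-GIVRAK(Dnp)-OH 1/3/6 μM (Km 6.3 μM). Inhibitor 0–200 μM, 5% DMSO, 37 °C, fluorescence rate; two runs in duplicate.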

Cathepsin B [7] = target: T2, Cathepsin B; test: Mixed inhibition of human recombinant cathepsin B […] assessed as inhibition constant for enzyme-inhibitor complex
Cathepsin B [8] = target: T2, Cathepsin B; test: Inhibition of human recombinant cathepsin B exopeptidase activity using Abz-Gly-Ile-Val-Arg-Ala-Lys(Dnp)-OH substrate
Cathepsin B [9] = target: T2, Cathepsin B; test: Inhibition of human recombinant cathepsin B endopeptidase activity using Z-Arg-Arg-AMC substrate
Cathepsin B [10] = target: T2, Cathepsin B; test: Uncompetitive inhibition of human recombinant […] assessed as inhibition constant for enzyme-substrate-inhibitor complex
Cathepsin B [11] = target: T2, Cathepsin B; test: Competitive inhibition of human recombinant cathepsin B exopeptidase activity using Abz-Gly-Ile-Val-Arg-Ala-Lys(Dnp)-OH substrate assessed as inhibition constant for enzyme-inhibitor complex; in short: as §3
Pro-cathepsin H [12] = target: T1, Pro-cathepsin H; test: Uncompetitive inhibition of human liver cathepsin H endopeptidase activity using R-AMC substrate assessed as inhibition constant for enzyme-substrate-inhibitor complex; in short: as §2
MCF-10A = test: Inhibition of human MCF10A neoT cell invasion expressing c-Ha-Ras oncogene at 5 uM after 30 mins relative to DMSO-treated control; format: functional; conditions: 72 h, in the assay text read “after 72 hrs” for “after 30 mins”
In short: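 xCELLigence CIM-16 invasion assay. Upper chamber coated with 5 mg/mL Matrigel; lower well coated with bovine fibronectin. Compound 5 μM or 0.05% DMSO in both chambers, equilibrated 30 min at 37 °C. Then 3 × 10^4 cells seeded in serum-free medium, cell index read every 15 min for 72 h. Invasion = cell index with compound / DMSO; mean ± SD, n = 4, two experiments.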

Chain of Procathepsin L (P07711 whole entry): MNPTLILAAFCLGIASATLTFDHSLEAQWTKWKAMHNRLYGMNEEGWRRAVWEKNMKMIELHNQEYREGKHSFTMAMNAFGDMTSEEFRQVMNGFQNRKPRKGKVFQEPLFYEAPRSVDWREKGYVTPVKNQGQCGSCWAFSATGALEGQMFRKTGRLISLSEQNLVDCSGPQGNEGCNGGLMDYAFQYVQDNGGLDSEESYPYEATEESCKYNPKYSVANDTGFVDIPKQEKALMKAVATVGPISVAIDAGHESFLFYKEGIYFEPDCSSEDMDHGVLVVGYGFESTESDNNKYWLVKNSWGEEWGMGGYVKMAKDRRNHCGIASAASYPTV

With `CC1CCN(c2ccc([N+](=O)[O-])c3cccnc23)CC1` the Ki (Pro-cathepsin H [1]) was 221 µM, the Ki (Procathepsin L) was 155 µM and the Ratio Ki (Homo sapiens [2]) was 6. For the same molecule, the Ratio Ki (Homo sapiens [3]) was 9, the Ki (Pro-cathepsin H [4]) was 221 µM and the Ki (Cathepsin B [5]) was 105 µM. The Ki (Cathepsin B [6]) was 24 µM and the Ki (Cathepsin B [7]) was 207 µM.

For `C#CCNc1ccc([N+](=O)[O-])c2cccnc12`, the inhibition (Cathepsin B [8]) was “inactive” and the inhibition (Cathepsin B [9]) was “inactive”.

With `CCNCc1cc([N+](=O)[O-])c2cccnc2c1O` the Ki (Cathepsin B [5]) was 82 µM, the Ki (Cathepsin B [6]) was 136 µM and the Ki (Cathepsin B [7]) was 117 µM.

In the case of `O=[N+]([O-])c1cc(CNCc2ccccc2)c(O)c2ncccc12`, the Ki (Cathepsin B [5]) is reported as 58 µM, the Ki (Cathepsin B [6]) is reported as 154 µM and the Ki (Cathepsin B [7]) is reported as 198 µM.

In the case of `CN(CCc1ccccc1)c1ccc([N+](=O)[O-])c2cccnc12`, the Ki (Cathepsin B [6]) is reported as 350 µM and the Ki (Cathepsin B [10]) is reported as 175 µM.

For `CN(CC#N)Cc1cc([N+](=O)[O-])c2cccnc2c1O`, the Ki (Cathepsin B [5]) was 76 µM, the Ki (Cathepsin B [6]) was 172 µM and the Ki (Cathepsin B [7]) was 126 µM.

In the case of `Nc1c(O)cc(S(=O)(=O)O)c2ccccc12`, the inhibition (Cathepsin B [9]) is reported as “inactive”.

With `CCOC(=O)N1CCN(Cc2cc([N+](=O)[O-])c3cccnc3c2O)CC1` the Ki (Cathepsin B [5]) was 87 µM, the Ki (Cathepsin B [6]) was 156 µM and the Ki (Cathepsin B [7]) was 129 µM.

For `O=S(=O)(O)c1ccc(O)c2ccccc12`, the inhibition (Cathepsin B [9]) was “inactive”.

`O=[N+]([O-])c1cc([N+](=O)[O-])c2cccnc2c1O` gave a Ki (Cathepsin B [6]) of 146 µM and a Ki (Cathepsin B [10]) of 72 µM.

For `O=[N+]([O-])c1ccc(N2CCOCC2)c2ccccc12`, the Ki (Cathepsin B [5]) was 125 µM, the Ki (Cathepsin B [6]) was 85 µM and the Ki (Cathepsin B [7]) was 289 µM.

With `Nc1ccc([N+](=O)[O-])c2ccccc12` the Ki (Cathepsin B [5]) was 111 µM, the Ki (Cathepsin B [6]) was 147 µM and the Ki (Cathepsin B [7]) was 217 µM.

`CN(Cc1ccccc1)c1ccc([N+](=O)[O-])c2cccnc12` gave a Ki (Cathepsin B [5]) of 137 µM, a Ki (Cathepsin B [11]) of 196 µM and a Ki (Cathepsin B [7]) of 242 µM.

In the case of `O=[N+]([O-])c1ccc(N2CCCC2)c2ccccc12`, the Ki (Pro-cathepsin H [12]) is reported as 251 µM, the Ki (Procathepsin L) is reported as 245 µM and the Ratio Ki (Homo sapiens [2]) is reported as greater than 6. For the same molecule, the Ratio Ki (Homo sapiens [3]) was 7, the Ki (Cathepsin B [5]) was 277 µM and the Ki (Cathepsin B [6]) was 34 µM. It also gave a Ki (Cathepsin B [7]) of 170 µM.

In the case of `O=[N+]([O-])c1ccc(O)c2ccccc12`, the inhibition (Cathepsin B [8]) is reported as “inactive”, the Ki (Cathepsin B [5]) is reported as 84 µM and the Ki (Cathepsin B [7]) is reported as 373 µM.

For `CCOC(=O)[C@@H]1CCCC[C@@H]1NCc1cc([N+](=O)[O-])c2cccnc2c1O`, the Ki (Cathepsin B [5]) was 74 µM, the Ki (Cathepsin B [6]) was 130 µM and the Ki (Cathepsin B [7]) was 132 µM.

With `CCCNC(=O)[C@H]1O[C@@H]1C(=O)N[C@H](C(=O)N1CCC[C@H]1C(=O)O)C(C)CC` (single isomer, unassigned) the inhibition at 5 µM (MCF-10A) was 48%.
